{"source": "ChEMBL document CHEMBL4033615", "about": "“Protoxenicins A and B, Cytotoxic Long-Chain Acylated Xenicanes from the Soft Coral Protodendron repens” (2017)", "format_in_all_cases": "functional", "conditions_in_all_cases": "for CC50: read-out: LC50 (the source's name)", "key": {"[1]": {"test_system": "MDA-MB-231", "experiment": "Cytotoxic activity against human MDA-MB-231 cells", "method_in_brief": "(§1)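 Human tumour lines (A-549 lung carcinoma, MDA-MB-231 breast adenocarcinoma, HT-29 colorectal carcinoma) exposed to test agent. Growth measured against untreated control cells. Survival estimated with the NCI algorithm, yielding three dose–response parameters: GI50 (50% growth inhibition), TGI (total growth inhibition) and LC50 (50% cell death).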"}, "[2]": {"test_system": "HT-29", "experiment": "Cytotoxic activity against human HT-29 cells", "method_in_brief": "as §1"}, "[3]": {"test_system": "A549", "experiment": "Cytotoxic activity against human A549 cells", "method_in_brief": "as §1"}}}
{"smiles": "COc1cccc2c1C(=O)c1c(O)c3c(c(O)c1C2=O)C[C@@](O)(C(=O)CO)C[C@@H]3O[C@H]1C[C@H](N)[C@H](O)[C@H](C)O1", "note": "[DOXORUBICIN]", "values": [{"measurement": "GI50", "setting": "[1]", "result": 0.2, "unit": "µM"}, {"measurement": "TGI", "setting": "[1]", "result": 0.5, "unit": "µM"}, {"measurement": "CC50", "setting": "[1]", "result": 2.4, "unit": "µM"}, {"measurement": "GI50", "setting": "[2]", "result": 0.3, "unit": "µM"}, {"measurement": "TGI", "setting": "[2]", "result": 0.9, "unit": "µM"}, {"measurement": "CC50", "setting": "[2]", "result": "> 17.2", "unit": "µM"}, {"measurement": "GI50", "setting": "[3]", "result": 0.2, "unit": "µM"}, {"measurement": "TGI", "setting": "[3]", "result": 0.9, "unit": "µM"}, {"measurement": "CC50", "setting": "[3]", "result": "> 17.2", "unit": "µM"}]}
{"smiles": "C=C1[C@@H]2[C@@H](OC(C)=O)OC=C([C@@H](OC(C)=O)[C@@H](OC(=O)CCCCCCCCC)[C@H]3OC3(C)C)[C@H]2CC[C@](C)(O)[C@@H]2O[C@@H]2[C@H]1O", "values": [{"measurement": "GI50", "setting": "[1]", "result": 2.1, "unit": "µM"}, {"measurement": "TGI", "setting": "[1]", "result": 2.8, "unit": "µM"}, {"measurement": "CC50", "setting": "[1]", "result": 3.8, "unit": "µM"}, {"measurement": "GI50", "setting": "[2]", "result": 0.6, "unit": "µM"}, {"measurement": "TGI", "setting": "[2]", "result": 1.2, "unit": "µM"}, {"measurement": "CC50", "setting": "[2]", "result": 2.2, "unit": "µM"}, {"measurement": "GI50", "setting": "[3]", "result": 1.1, "unit": "µM"}, {"measurement": "TGI", "setting": "[3]", "result": 1.4, "unit": "µM"}, {"measurement": "CC50", "setting": "[3]", "result": 1.8, "unit": "µM"}]}
{"smiles": "C=C1[C@@H]2[C@@H](OC(C)=O)OC=C([C@@H](OC(C)=O)[C@H](C=C(C)C)OC(=O)CCCCCCCCC)[C@H]2CC/C(C)=C/[C@@H](O)[C@H]1O", "values": [{"measurement": "GI50", "setting": "[1]", "result": 6.3, "unit": "µM"}, {"measurement": "TGI", "setting": "[1]", "result": 9.7, "unit": "µM"}, {"measurement": "CC50", "setting": "[1]", "result": 12.9, "unit": "µM"}, {"measurement": "GI50", "setting": "[2]", "result": 1.7, "unit": "µM"}, {"measurement": "TGI", "setting": "[2]", "result": 5.2, "unit": "µM"}, {"measurement": "CC50", "setting": "[2]", "result": 10.4, "unit": "µM"}, {"measurement": "GI50", "setting": "[3]", "result": 6.1, "unit": "µM"}, {"measurement": "TGI", "setting": "[3]", "result": 10.1, "unit": "µM"}, {"measurement": "CC50", "setting": "[3]", "result": 13.3, "unit": "µM"}]}
